# Source: ChEMBL document CHEMBL4138180, “neo-Clerodane Diterpenoids from Salvia polystachya Stimulate the Expression of Extracellular Matrix Components in Human Dermal Fibroblasts” (2017)
# The source made the active and inactive calls. The calls are words filed in the database; no cut-off is given here.
# Assays:
# NHDF [1] = test: Inhibition of elastin mRNA expression in HDF at 0.29 to 29.2 uM after 48 hrs by RT-PCR analysis; assay type: functional, cell-based; settings: Homo sapiens
# Summary of the method: (§1)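 Normal human dermal fibroblasts from plastic-surgery biopsies, collagenase-disaggregated, grown in L15 Leibovitz with 10% FBS and penicillin/streptomycin at 37 °C. At 70% confluence refed with medium containing 0.26−0.29, 2.56−2.93 or 25.6−29.3 μM compound for 48 h. Total RNA, oligo-dT RT-PCR, 30 cycles, agarose gel band densitometry normalized to GAPDH. Fold versus basal-medium control, mean ± SD, one-way ANOVA.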
# NHDF [2] = test: Upregulation of elastin mRNA expression in HDF at 0.29 to 29.2 uM after 48 hrs by RT-PCR analysis; assay type: functional, cell-based; settings: Homo sapiens; summary of the method: as §1
# NHDF [3] = test: Upregulation of COL1A1 mRNA expression in HDF at 29.2 uM after 48 hrs by RT-PCR analysis relative to control; assay type: functional, Homo sapiens; summary of the method: as §1
# NHDF [4] = test: Upregulation of elastin mRNA expression in HDF at 100 uM after 48 hrs by RT-PCR analysis; assay type: functional, cell-based; settings: Homo sapiens
# Summary of the method: (§2)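 Positive control: ascorbic acid at 100 μM in basal medium (L15 Leibovitz, 10% FBS, antibiotics) added to normal human dermal fibroblasts at 70% confluence, 48 h, 37 °C. Total RNA reverse-transcribed with oligo dT, PCR 30 cycles, bands on 1.5% agarose quantified and normalized to GAPDH mRNA. Mean ± SD versus basal-medium control, one-way ANOVA.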
# NHDF [5] = test: Upregulation of COL1A1 mRNA expression in HDF at 100 uM after 48 hrs by RT-PCR analysis; assay type: functional, cell-based; settings: Homo sapiens; summary of the method: as §2
# NHDF [6] = test: Upregulation of COL5A1 mRNA expression in HDF at 2.93 uM after 48 hrs by RT-PCR analysis relative to control; assay type: functional, Homo sapiens
# Summary of the method: (§3)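 Primary dermal fibroblasts from surgical biopsies, collagenase-dissociated and grown in L15 with 10% FBS at 37 °C. Total RNA (1 μg) was reverse-transcribed with oligo dT. PCR ran 30 cycles and products were run on 1.5% agarose. Bands were quantified and normalized to GAPDH, giving fold over the basal-medium control as mean ± SD, with one-way ANOVA.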
# NHDF [7] = test: Upregulation of elastin mRNA expression in HDF at 0.29 to 29.3 uM after 48 hrs by RT-PCR analysis relative to control; assay type: functional, Homo sapiens; summary of the method: as §3
# Bacillus sp. = test: Antibacterial activity against Bacillus sp. at 0.5 to 8 ug after 18 hrs by agar disc diffusion method; assay type: functional, organism-based
# Summary of the method: (§4)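 Bacteria suspended in saline at 10^8 CFU mL−1; 0.1 mL spread on nutrient agar (pH 6.8). Filter-paper disks carrying 8, 4, 2, 1 and 0.5 μg of compound (in DMSO) placed on the plates. Incubated aerobically at 37 °C for 18 h. Inhibition zone measured by caliper. Ampicillin and DMSO disks served as controls.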
# NHDF [8] = test: Upregulation of […] mRNA expression in HDF at 0.29 uM after 48 hrs by RT-PCR analysis relative to control; assay type: functional, Homo sapiens; summary of the method: as §3
# NHDF [9] = test: Upregulation of COL1A1 mRNA expression in HDF at 0.29 to 29.3 uM after 48 hrs by RT-PCR analysis; assay type: functional, cell-based; settings: Homo sapiens; summary of the method: as §3
# Escherichia coli = test: Antibacterial activity against Escherichia coli at 0.5 to 8 ug after 18 hrs by agar disc diffusion method; assay type: functional, organism-based; summary of the method: as §4
# NHDF [10] = test: Upregulation of […] mRNA expression in HDF at 2.93 uM after 48 hrs by RT-PCR analysis relative to control; assay type: functional, Homo sapiens; summary of the method: as §3
# Nakaseomyces glabratus = test: Antifungal activity against Candida glabrata CBS 138 at 0.5 to 8 ug after 24 hrs by agar disc diffusion method; assay type: functional, organism-based
# Summary of the method: (§5)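 Qualitative disk diffusion on potato dextrose agar. Fungal inoculum at a final 10^5 CFU mL−1. Disks carried 8, 4, 2, 1 and 0.5 μg of compound in DMSO. Incubated aerobically at 37 °C for 24 h. Growth-inhibition zone measured by caliper. Amphotericin B and DMSO disks served as controls.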
# NHDF [11] = test: Inhibition of elastin mRNA expression in HDF at 0.29 to 29.3 uM after 48 hrs by RT-PCR analysis; assay type: functional, cell-based; settings: Homo sapiens; summary of the method: as §3
# Candida albicans = test: Antifungal activity against Candida albicans ATCC 10235 at 0.5 to 8 ug after 24 hrs by agar disc diffusion method; assay type: functional, organism-based; summary of the method: as §5
# NHDF [12] = test: Upregulation of COL5A1 mRNA expression in HDF at 0.28 uM after 48 hrs by RT-PCR analysis relative to control; assay type: functional, Homo sapiens; summary of the method: as §1
# NHDF [13] = test: Upregulation of COL1A1 mRNA expression in HDF at 0.28 uM after 48 hrs by RT-PCR analysis relative to control; assay type: functional, Homo sapiens; summary of the method: as §1
# NHDF [14] = test: Inhibition of elastin mRNA expression in HDF at 0.28 to 27.9 uM after 48 hrs by RT-PCR analysis; assay type: functional, cell-based; settings: Homo sapiens; summary of the method: as §1
# NHDF [15] = test: Upregulation of […] mRNA expression in HDF at 0.28 to 27.9 uM after 48 hrs by RT-PCR analysis relative to control; assay type: functional, Homo sapiens; summary of the method: as §1
# NHDF [16] = test: Upregulation of elastin mRNA expression in HDF at 0.28 to 27.9 uM after 48 hrs by RT-PCR analysis relative to control; assay type: functional, Homo sapiens; summary of the method: as §1
compound,measurement,setting,value
C[C@@H]1[C@H]2C[C@@]34COC(=O)[C@H]3CC=C[C@H]4[C@@]13C[C@H](c1ccoc1)O[C@H]3O2,inhibition,NHDF [1],inactive
same,Activity,NHDF [2],Active
same,fold change (FC),NHDF [3],1.6
O=C1O[C@H]([C@@H](O)CO)C(O)=C1O,Activity,NHDF [4],Active
same,Activity,NHDF [5],Active
C[C@]12C[C@H](c3ccoc3)OC(=O)[C@H]1CC[C@@]13COC(=O)C1=CC=C[C@H]32,fold change (FC),NHDF [6],2.5
same,fold change (FC),NHDF [7],2.1 - 3.4
same,Activity,Bacillus sp.,inactive
same,fold change (FC),NHDF [8],2.5
same,Activity,NHDF [9],inactive
same,Activity,Escherichia coli,inactive
same,fold change (FC),NHDF [10],3.4
same,Activity,Nakaseomyces glabratus,inactive
same,inhibition,NHDF [11],inactive
same,Activity,Candida albicans,inactive
C[C@@H]1[C@H]2C[C@@]34COC(=O)[C@H]3C[C@H]3O[C@H]3[C@H]4[C@@]13C[C@H](c1ccoc1)O[C@H]3O2,Activity,Bacillus sp.,inactive
same,fold change (FC),NHDF [12],2.2
same,fold change (FC),NHDF [13],1.6
same,Activity,Escherichia coli,inactive
same,inhibition,NHDF [14],inactive
same,Activity,Nakaseomyces glabratus,inactive
same,fold change (FC),NHDF [15],2.1 - 2.5
same,Activity,Candida albicans,inactive
same,fold change (FC),NHDF [16],2.7 - 3.2
